Hits are enriched below; roughly 1.4% of the tested compounds scored in any of these assays.
A3A deaminase – APOBEC3A ssDNA deaminase inhibitors, primary screen, selectivity assay for APOBEC3G inhibitor project, biochemical, FAM/TAMRA oligo cleavage fluorescence; inhibition, % at 20 µM; recombinant A3A, FAM/TAMRA ssDNA deamination fluorescence; hit rate 0.41% among 330,000;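 active = at least 40% inhibition at 20 µM here, with at most 30% in a related deaminase screen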;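 note: plate controls were A3A with DMSO for no effect and wells lacking A3A enzyme for full effect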
Target sequence (P31941 whole entry, looked up): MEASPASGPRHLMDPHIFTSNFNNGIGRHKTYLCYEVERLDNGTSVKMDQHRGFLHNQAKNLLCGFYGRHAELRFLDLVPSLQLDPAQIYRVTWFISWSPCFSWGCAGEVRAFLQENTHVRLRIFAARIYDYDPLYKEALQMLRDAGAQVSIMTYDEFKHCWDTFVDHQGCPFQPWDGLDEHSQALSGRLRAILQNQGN
APOBEC3G inh – APOBEC3G DNA deaminase inhibitors, primary screen, biochemical, fluorescence, single-stranded DNA substrate, uHTS; DNA dC->dU-editing enzyme APOBEC-3G (Homo sapiens), Q9HC16; recombinant A3G, ssDNA deamination FAM/TAMRA fluorescence; inhibition, % at 20 µM; hit rate 0.28% among 330,000; AID 493012, 2011;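 active = inhibition of at least 40% at 20 µM, with no more than 30% in the related APOBEC3A deaminase screen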;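 note: plate controls were DMSO wells with A3G for no effect and wells lacking A3G enzyme for full effect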
Target sequence (Q9HC16 whole entry, looked up): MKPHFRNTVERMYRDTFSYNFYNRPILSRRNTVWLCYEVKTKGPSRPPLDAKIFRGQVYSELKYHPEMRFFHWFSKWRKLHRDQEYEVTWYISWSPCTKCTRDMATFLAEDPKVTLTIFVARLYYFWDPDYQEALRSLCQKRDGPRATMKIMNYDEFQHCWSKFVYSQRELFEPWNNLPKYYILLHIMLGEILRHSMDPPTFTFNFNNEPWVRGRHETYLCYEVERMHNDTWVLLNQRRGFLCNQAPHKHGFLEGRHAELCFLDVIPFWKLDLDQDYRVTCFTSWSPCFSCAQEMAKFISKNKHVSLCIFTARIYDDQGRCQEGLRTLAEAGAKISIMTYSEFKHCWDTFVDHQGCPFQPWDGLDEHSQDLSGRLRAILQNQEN
iPSC survival up – enhancers of single-cell hiPSC survival, primary screen, ATPlite luminescence; 100% = ROCK inhibitor wells, 0% = DMSO; survival enhancement, % at 20 µM; hit rate 0.044% among 360,000; AID 602274, 2012; in the data active = survival enhancement above about 18%;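 note: cells exposed to compounds for 16 hours before the ATP read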
PfG6PD inh – PfG6PD enzyme inhibitors, primary screen, biochemical, fluorescence intensity, uHTS; glucose-6-phosphate dehydrogenase-6-phosphogluconolactonase (Plasmodium falciparum 3D7); PfGluPho enzyme, NADPH resazurin-diaphorase fluorescence; inhibition, % at 20 µM; hit rate 0.78% among 350,000; AID 504690, 2011;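 active = inhibition reaching at least a set limit at 20 µM in the primary screen, cut at about 59% in these data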;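 note: 0% = DMSO wells with substrate and 100% = DMSO wells lacking glucose-6-phosphate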
HKDC1 inhibitor – HKDC1 hexokinase inhibitors, primary screen, biochemical, fluorescence, uHTS; inhibition, % at 20 µM; Q2TB90; recombinant HKDC1, G6PDH/diaphorase resazurin coupled fluorescence; hit rate 0.16% among 340,000; AID 493160, 2011;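 active = inhibition above about 35% when tested at 20 µM, limit read from the data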;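 note: plate controls were DMSO wells with enzyme for no effect and DMSO wells lacking enzyme for full effect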
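Test system: recombinant HKDC1 (HK5) hexokinase enzyme, produced in-house / Doses: 20 µM test compound, 1% DMSO / Timing: 90 min, room temperature / Detection: G6PDH/diaphorase-coupled fluorescence, 1 mM NADP, 100 µM resazurin, 525/613 nm / Control set: DMSO wells with and without enzyme mix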
PfG6PD confirm – PfG6PD inhibitors, hit retest, confirmation, biochemical, fluorescence intensity, single concentration. shares compounds with PfG6PD inh. recombinant PfGluPho, NADPH-diaphorase-resazurin fluorescence. inhibition, % at 20 µM. hit rate 34% among 2,400. AID 504753, 2011;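 active = inhibition of at least 50% at 20 µM in any single replicate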;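 note: 0% = DMSO with substrate and 100% = DMSO lacking glucose-6-phosphate substrate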
Diaphorase 10uM – diaphorase inhibitors and chemical oxidizers, confirmation, counter-screen for P. falciparum G6PD inhibitor project, biochemical, fluorescence intensity, 10 µM NADPH | diaphorase-coupled resazurin reduction, NADPH 10 uM | inhibition, % at 20 µM | hit rate 39% among 820 | AID 504862, 2011 | shares compounds with PfG6PD inh;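 active = average inhibition reaching 50% or more with the compound at 20 µM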;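 note: resorufin red fluorescence formed as diaphorase reduces resazurin using NADPH; 0% = DMSO with enzyme and 100% = DMSO without enzyme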
Diaph ctr 30uM – diaphorase inhibitors and chemical oxidizers, confirmation, counter-screen for P. falciparum G6PD inhibitor project, biochemical, fluorescence intensity, 30 µM NADPH. shares compounds with PfG6PD inh. Diaphorase/resazurin coupled assay, resorufin fluorescence. inhibition, % at 20 µM. hit rate 29% among 820. AID 504863, 2011;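 active = inhibition averaging 50% or more, tested at 20 µM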;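 note: 0% = DMSO with enzyme and 100% = DMSO wells lacking diaphorase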
* marks the source's active call; other numbers are inactive results; . = no result shown.

SMILES	A3A deaminase	APOBEC3G inh	iPSC survival up	PfG6PD inh	HKDC1 inhibitor	PfG6PD confirm	others
O=C(Nc1nccc(-c2cccs2)n1)c1ccccc1Cl	0	-4	0	142*	6	110*	Diaphorase 10uM=102*;Diaph ctr 30uM=81*
O=C(COc1ccccc1F)OCC(=O)c1ccc([N+](=O)[O-])cc1	-6	-9	-3	88*	-5	52*	Diaphorase 10uM=19;Diaph ctr 30uM=-1
CCOC(=O)C1(Cc2cccc(F)c2)CCN(C(=O)COC)CC1	5	4	0	0	-7	.
CN(Cc1ccco1)S(=O)(=O)c1nnc(NC(=O)c2ccc(F)cc2)s1	6	13	0	98*	-5	83*	Diaphorase 10uM=72*;Diaph ctr 30uM=55*
CC(C)(C)c1ccc(O)c(/C=N\O)c1	-4	-1	4	0	2	.
O=C(Nc1ccc(C(O)(C(F)(F)F)C(F)(F)F)cc1)c1ccc(Cl)c([N+](=O)[O-])c1	-1	-2	-1	63*	7	-10
O=C(O)c1cc2nc(-c3ccc(F)cc3)cc(C(F)(F)F)n2n1	4	-6	-3	8	-1	.
O=C(Nc1ccccc1)C(Cc1ccccc1)c1ccccc1 (stereo not drawn)	.	.	1	-3	-4	.
Oc1ccc(/C=N/NC(=S)Nc2cccnc2)c(O)c1O	.	.	0	80*	10	67*	Diaphorase 10uM=55*;Diaph ctr 30uM=80*
O=C1/C(=C/c2ccccc2O)SC(=S)N1Cc1cccnc1	-5	-8	-2	62*	-2	-9
COc1ccc(NS(=O)(=O)c2cc(NC(=O)C3CC3)ccc2N2CCCCC2)cc1	0	-3	1	9	-4	.
Cc1nc2oc3c(NCc4ccccn4)ncnc3c2c2c1COC(C)(C)C2	0	2	0	23	22	.
CC(=O)Nc1cc(-c2ccc(S(C)(=O)=O)cc2)cn2c(-c3ccc(F)c(Cl)c3)cnc12	.	.	5	.	.	.
Cc1cccc(C(=O)N2CCCC(Nc3ccc(C)c(C)c3)C2)n1 (stereo not drawn)	-4	2	0	6	3	.
CCOc1ccc(NC(=O)C2CC(=O)N(Cc3ccco3)C2)cc1 (stereo not drawn)	-4	-3	0	-2	3	.
CS(=O)(=O)Oc1ccc(Br)c2cccnc12	-4	-4	-1	15	-4	.
COc1cccc(C(=O)Nc2nnc(S(=O)(=O)N(C)Cc3ccccc3)s2)c1	-3	-7	0	88*	10	77*	Diaphorase 10uM=62*;Diaph ctr 30uM=39
O=[N+]([O-])c1ccccc1C1Nc2cccc3cccc(c23)N1	-2	-1	0	67*	30	8
O=C(Nc1cccc2ccccc12)/C(=C/c1ccc([N+](=O)[O-])cc1)NC(=O)c1ccccc1	-5	-5	-1	17	5	.
COc1ccc(NC(=O)c2ccc(OC(F)F)cc2)cc1Cl	-1	-6	-3	85*	0	2
O=C(CC1SC(N2CCCC2)=NC1=O)Nc1ccc(C(=O)N2CCN(c3cccc(Cl)c3)CC2)cc1 (stereo not drawn)	-1	-12	0	14	9	.
Cc1ccc(/C=C/C(=O)NCc2cccs2)c(C)c1	-5	-6	0	88*	2	29
COc1ccc(C(C)(O)c2nc(-c3ccc(Cl)cc3)cs2)cc1 (stereo not drawn)	.	.	6	.	.	.
CC(C)OCCCN1C=C2C(=O)C(C)(OC(=O)CCc3ccccc3)C(=O)C=C2C=C1c1ccc(C#N)cc1 (stereo not drawn)	-1	-12	.	81*	29	27
COC(=O)C1=C(C)N(Cc2ccccc2)C(=NCc2ccccc2)N[C@H]1c1cccc(F)c1	25	-2	-2	14	0	.
SMILES	A3A deaminase	APOBEC3G inh	iPSC survival up	PfG6PD inh	HKDC1 inhibitor	PfG6PD confirm	others
COc1ccc(C)cc1NC(=O)C1CCN(S(=O)(=O)c2cccs2)CC1	-5	-11	1	13	-1	.
COc1cc(CNc2ccc3[nH]c(=O)[nH]c3c2)ccc1OCc1ccc(Cl)cc1	-10	-1	-1	63*	15	37
C(=N\Nc1nc2ccccc2[nH]1)/c1ccccn1	.	.	-3	64*	-9	54*	Diaphorase 10uM=-27;Diaph ctr 30uM=2
Cc1ccc(S(=O)(=O)/N=C2/NC(=O)/C(=C\c3cc(Br)cc(Br)c3O)S2)cc1	-10	-20	0	14	26	.
Cc1cccc2nc3ccccc3cc12	1	-3	0	16	3	.
C[C@H](NC(=O)C1CCN(S(=O)(=O)c2ccccc2)CC1)C(=O)NCc1ccncc1	.	.	-2	1	.	.
COc1ccc(C(=O)ON=C2C=C(C)C(=O)C(C)=C2)cc1	-4	-4	-4	76*	-2	52*	Diaphorase 10uM=13;Diaph ctr 30uM=15
Clc1ccc(C2=Nn3c(Cn4nnc5ccccc54)nnc3SC2)cc1	-4	28	0	63*	-3	46
Cc1ccc(N(C(=O)c2csnn2)C(C(=O)NC2CCCCC2)c2ccccn2)cc1C (stereo not drawn)	-4	-11	0	6	-3	.
CC(C)CN(C(=O)c1ccco1)C1CCS(=O)(=O)C1 (stereo not drawn)	-3	-10	0	6	-5	.
CC(C)(C)c1ccc(O)c(O)c1	2	36	2	81*	-1	72*	Diaphorase 10uM=8;Diaph ctr 30uM=2
O=S(=O)(Cc1ccccc1Cl)NCc1ccccc1	0	4	0	-1	-8	.
COC(=O)c1ccc(/C=C/c2ccc3cccc(OC)c3n2)cc1	0	-1	2	74*	10	26
CCCCn1c(=NC(=O)c2cccnc2)c(C(=O)OCC)cc2c(=O)n3ccccc3nc21	.	.	-1	4	-4	.
